In assay [1] the test system is Megacyllene caryae adults. As to conditions: adult M. caryae, field; ref Mitchell, 2012; cited from earlier work.
A further assay concerns McOr5. In words: McOr5 co-expressed with Orco. Format: cell-based, Megacyllene caryae. The note with it: McOr5, odorant at 30 µM applied 20 s. The gist of the method:
(§1)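 Defolliculated Xenopus laevis oocytes (collagenase B, 2 h, room temperature) were co-injected with receptor and Orco (McOr1) cRNA and incubated 3–7 d. Two-electrode voltage clamp was run at −70 mV with 3 M KCl electrodes (0.2–2.0 MΩ) in ND96. Pheromone components and isomers, diluted in ND96, were applied at 30 µM for 20 s at 1.6 ml/min. Currents were filtered at 20 Hz and sampled at 100 Hz.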

The next assay concerns AmOr11. As to conditions: AmOr11, Xenopus assay; ref Wanner et al., 2007; cited from earlier work.
For another assay, the system named is McOr20. In words: McOr20 co-expressed with Orco. Format: cell-based, Megacyllene caryae. As to conditions: for Current response of receptor in separate screen: McOr20, odorant at 100 µM, data not shown; for Current response of receptor in screen: McOr20, odorant at 30 µM applied 20 s.
A further assay has as its system McOr3. Kind of assay: McOr3 co-expressed with Orco. Format: cell-based, Megacyllene caryae. As to conditions: McOr3, odorant at 30 µM applied 20 s. The gist of the method: as §1
In another assay the test system is BmOr3. As to conditions: ref Nakagawa et al., 2005; cited from earlier work.
Another assay relates to BmOr 1. As to conditions: ref Nakagawa et al., 2005; cited from earlier work.

Usually EC50 stands for the concentration at which the effect is half-maximal.

For `CC(C)=CCCC(C)=CC=O` (mixture of isomers) [Citral, citral], the Attraction of beetles result in assay [1] is “attracts males and females in similar numbers”. Consider `OCCc1ccccc1` [2-phenylethanol], for which, in the assay with McOr5, the “Current response of receptor in screen” value was “sensitive”. On to `CC(=O)CCCCCC=CC(=O)O` [9-oxo-2-decenoic acid], for which the 50% effective concentration (EC50) in the assay with AmOr11 was 280 nM.

For the molecule `CCC[C@H](O)[C@@H](C)O` [(2R,3S)-2,3-hexanediol], the “Current response of receptor in separate screen” value in the assay with McOr20 was “responded”. Regarding `CCC[C@@H](O)[C@H](C)O` [(2S,3R)-2,3-hexanediol], in the assay on McOr20, the “Current response of receptor in screen” value is “sensitive”. As for `CCC[C@H](O)[C@H](C)O` [(2S,3S)-2,3-hexanediol], the “Current response of receptor in separate screen” value with McOr20 is reported as “responded”.

Regarding `CCC[C@@H](O)C(C)=O` [(R)-3-hydroxyhexan-2-one], the “Current response of receptor in screen” value in the assay on McOr20 is “sensitive”. `CC[C@H](C)CO` [(S)-methylbutan-1-ol, (S)-2-methylbutan-1-ol]: the “Current response of receptor in screen” value with McOr3 is “responded with high sensitivity”. In the case of `CCC/C=C\C=C\CCCCCCCCC=O` [bombykal], the EC50 with BmOr3 was 260 nM.

Turning to `CCC/C=C\C=C\CCCCCCCCCO` [bombykol], in the assay on BmOr 1, the EC50 was 1500 nM.
